# Test results published in ChEMBL document CHEMBL1131338, “Binding of ATP-sensitive potassium channel (KATP) openers to cardiac membranes: correlation of binding affinities with cardioprotective and smooth muscle relaxing potencies” (J Med Chem, 1998).
# Columns and labels:
# Rattus norvegicus [1] = species on record: Rattus norvegicus; experiment: Effective concentration required to increase time to the onset of contracture (TTC) in globally ischemic rat hearts; assay type: functional
# Rattus norvegicus [2] = species on record: Rattus norvegicus; experiment: Inhibitory concentration against methoxamine-induced contractions in rat aorta; assay type: functional, organism-based
# [3] = molecular target: Sulfonylurea receptor 2, Kir6.2 (Homo sapiens) (UniProt Q14654+O60706); experiment: Hill Coefficient calculated by curve fitting of data to a single binding site model; assay type: protein-complex assay
# In short: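 Competition curves from displacement of 14 nM [3H]P1075 from canine cardiac P3 membranes (500–700 μg, 60 min, MgATP/vanadate/Mg2+ sucrose-Tris buffer pH 7.4, filtration read-out) were fitted to a single-site model to give the Hill coefficient.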
Compound,EC25 (Rattus norvegicus [1]),IC50 (Rattus norvegicus [2]),"IC50 (Rattus norvegicus [2]; Rattus norvegicus, Aorta)",Hill coefficient [3]
CC1(C)Oc2ccc(C#N)cc2[C@H](N2CCCC2=O)[C@H]1O [(-)-CROMAKALIM],>30000 nM,6500 nM,–,–
CCC(C)(C)/N=C(\NC#N)Nc1ccc(S(=O)(=O)N2CCCCC2)cc1,>10000 nM,–,> 30 nM,–
CC(C)(C)/N=C(\NC#N)Nc1ccc(C#N)cc1,1380 nM,–,530 nM,1.15
CC1(C)Oc2ccc(C#N)cc2[C@H](N2CCCC2=O)[C@H]1O,–,–,–,1.06
"CC1(C)Oc2ccc(C#N)cc2[C@H](N2CCCC2=O)[C@H]1O (single isomer, unassigned)",–,–,–,1.5
COc1ccc(Cl)cc1C(=O)NCCc1ccc(S(=O)(=O)NC(=O)NC2CCCCC2)cc1 [GLYBURIDE],–,–,–,0.67
CCC(C)(C)/N=C(\NC#N)Nc1ccc(C#N)cc1,400 nM,–,130 nM,0.99
"CC1(C)Oc2ccc(C#N)cc2[C@H](N2CCCC2=O)[C@H]1O (single isomer, unassigned) [(-)-CROMAKALIM]",2300 nM,40.1 nM,–,–
CC(C)/N=C(\NC#N)Nc1ccc(C#N)cc1,–,–,–,0.81
CC(/N=C(\NC#N)Nc1ccccc1)C(C)(C)C (stereo not given),1290 nM,–,980 nM,1.04
CC(/N=C(\NC#N)Nc1cccc(C#N)c1)C(C)(C)C (stereo not given),1460 nM,–,190 nM,0.67
CCC(C)(C)/N=C(\NC#N)Nc1cccnc1,60 nM,–,4.4 nM,1.17
C/N=C(\NC#N)Nc1ccc(C#N)cc1,>10000 nM,–,130000 nM,–
CC(N/C(=N\C#N)Nc1ccncc1)C(C)(C)C (stereo not given) [PINACIDIL ANHYDROUS],1200 nM,–,59.6 nM,0.86
CCC(C)(C)/N=C(\NC#N)Nc1ccc(I)cc1,140 nM,–,1.4 nM,0.76
CCC(C)(C)/N=C(\NC#N)Nc1cccc(S(=O)(=O)N2CCCCC2)c1,>10000 nM,–,12800 nM,–
CCC(C)(C)/N=C(\NC#N)Nc1ccc(I)c(N=[N+]=[N-])c1,39 nM,–,–,0.82
CC(/N=C(\NC#N)Nc1ccc(C#N)cc1)C(C)(C)C (stereo not given),390 nM,–,30.3 nM,0.75
